Laboratory results from ChEMBL document CHEMBL5058577, “EUbOPEN Chemogenomics Library 2 (Multiplex)” (2022).

System: HEK-293T
Assay: Multiplex assay against HEK293T
Format: toxicity, cell-based
Conditions: human
Method in brief: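 Imaging took place on a CQ1 microscope at 37°C and 5% CO2 once compound had been added to live cells stained at seeding with Hoechst33342, BioTracker Green Microtubule Cytoskeleton Dye, MitoTracker Red and Annexin V Alexa Fluor 680. CellPathfinder machine-learning gating classed cells as Hoechst high-intensity objects or normal cells, classed normal cells as having healthy, pyknosed or fragmented nuclei, and classed pyknosed cells as mitotic or apoptotic. Tubulin, mitochondrial-mass and membrane-permeability phenotypes are per cents of the healthy-nucleus cells.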

[1] = 12 h, 1 µM, compound concentration 1 uM, replicate 1
[2] = 12 h, 1 µM, compound concentration 1 uM, replicate 2
[3] = 12 h, 10 µM, compound concentration 10 uM, replicate 1
[4] = 12 h, 10 µM, compound concentration 10 uM, replicate 2
[5] = 24 h, 1 µM, compound concentration 1 uM, replicate 1
[6] = 24 h, 1 µM, compound concentration 1 uM, replicate 2
[7] = 24 h, 10 µM, compound concentration 10 uM, replicate 1
[8] = 24 h, 10 µM, compound concentration 10 uM, replicate 2
[9] = 48 h, 1 µM, compound concentration 1 uM, replicate 1
[10] = 48 h, 1 µM, compound concentration 1 uM, replicate 2
[11] = 48 h, 10 µM, compound concentration 10 uM, replicate 1
[12] = 48 h, 10 µM, compound concentration 10 uM, replicate 2

CCCCCC(O)/C=C/[C@H]1C(=O)CC(O)C1C/C=C\CCCC(=O)O (stereo not given in full)
Population Apoptotic (%) [1]: 29% | Population Fragmented Nuclei (%) [1]: 8% | Population Healthy Nuclei (%) [1]: 80% | Population Hoechst High Intensity Objects (%) [1]: 8% | Population Membrane Permeable-Phenotype (%) [1]: 0% | Population Mitochondria Different-Phenotype (%) [1]: 44% | Population Mitotic Cells (%) [1]: 70% | Population Normal (%) [1]: 91% | Population Pyknosed Nuclei (%) [1]: 11% | Population Tubulin-Different-Phenotype (%) [1]: 23% | Total Cell Count [1]: 409 | Population Apoptotic (%) [2]: 39% | Population Fragmented Nuclei (%) [2]: 7% | Population Healthy Nuclei (%) [2]: 83% | Population Hoechst High Intensity Objects (%) [2]: 6% | Population Mitochondria Different-Phenotype (%) [2]: 56% | Population Mitotic Cells (%) [2]: 60% | Population Normal (%) [2]: 93% | Population Pyknosed Nuclei (%) [2]: 9% | Population Tubulin-Different-Phenotype (%) [2]: 20% | Total Cell Count [2]: 383 | Population Apoptotic (%) [3]: 48% | Population Fragmented Nuclei (%) [3]: 6% | Population Healthy Nuclei (%) [3]: 79% | Population Hoechst High Intensity Objects (%) [3]: 9% | Population Membrane Permeable-Phenotype (%) [3]: 0% | Population Mitochondria Different-Phenotype (%) [3]: 48% | Population Mitotic Cells (%) [3]: 51% | Population Normal (%) [3]: 90% | Population Pyknosed Nuclei (%) [3]: 14% | Population Tubulin-Different-Phenotype (%) [3]: 31% | Total Cell Count [3]: 409 | Population Apoptotic (%) [4]: 54% | Population Healthy Nuclei (%) [4]: 77% | Population Hoechst High Intensity Objects (%) [4]: 7% | Population Mitochondria Different-Phenotype (%) [4]: 59% | Population Mitotic Cells (%) [4]: 46% | Population Normal (%) [4]: 92% | Population Pyknosed Nuclei (%) [4]: 15% | Population Tubulin-Different-Phenotype (%) [4]: 25% | Total Cell Count [4]: 343 | Population Apoptotic (%) [5]: 40% | Population Fragmented Nuclei (%) [5]: 8% | Population Healthy Nuclei (%) [5]: 83% | Population Hoechst High Intensity Objects (%) [5]: 3% | Population Membrane Permeable-Phenotype (%) [5]: 1% | Population Mitochondria Different-Phenotype (%) [5]: 22% | Population Mitotic Cells (%) [5]: 59% | Population Normal (%) [5]: 96% | Population Pyknosed Nuclei (%) [5]: 8% | Population Tubulin-Different-Phenotype (%) [5]: 11% | Total Cell Count [5]: 611 | Population Apoptotic (%) [6]: 44% | Population Fragmented Nuclei (%) [6]: 7% | Population Healthy Nuclei (%) [6]: 84% | Population Hoechst High Intensity Objects (%) [6]: 7% | Population Membrane Permeable-Phenotype (%) [6]: 0% | Population Mitochondria Different-Phenotype (%) [6]: 41% | Population Mitotic Cells (%) [6]: 55% | Population Normal (%) [6]: 92% | Population Pyknosed Nuclei (%) [6]: 7% | Population Tubulin-Different-Phenotype (%) [6]: 14% | Total Cell Count [6]: 492 | Population Apoptotic (%) [7]: 27% | Population Fragmented Nuclei (%) [7]: 10% | Population Healthy Nuclei (%) [7]: 75% | Population Hoechst High Intensity Objects (%) [7]: 4% | Population Membrane Permeable-Phenotype (%) [7]: 0% | Population Mitochondria Different-Phenotype (%) [7]: 29% | Population Mitotic Cells (%) [7]: 72% | Population Normal (%) [7]: 95% | Population Pyknosed Nuclei (%) [7]: 13% | Population Tubulin-Different-Phenotype (%) [7]: 16% | Total Cell Count [7]: 523 | Population Apoptotic (%) [8]: 44% | Population Fragmented Nuclei (%) [8]: 9% | Population Healthy Nuclei (%) [8]: 77% | Population Hoechst High Intensity Objects (%) [8]: 9% | Population Mitochondria Different-Phenotype (%) [8]: 50% | Population Mitotic Cells (%) [8]: 55% | Population Normal (%) [8]: 90% | Population Tubulin-Different-Phenotype (%) [8]: 21% | Total Cell Count [8]: 388 | Population Apoptotic (%) [9]: 29% | Population Fragmented Nuclei (%) [9]: 12% | Population Healthy Nuclei (%) [9]: 79% | Population Hoechst High Intensity Objects (%) [9]: 1% | Population Membrane Permeable-Phenotype (%) [9]: 1% | Population Mitochondria Different-Phenotype (%) [9]: 20% | Population Mitotic Cells (%) [9]: 70% | Population Normal (%) [9]: 98% | Population Pyknosed Nuclei (%) [9]: 7% | Population Tubulin-Different-Phenotype (%) [9]: 8% | Total Cell Count [9]: 864 | Population Apoptotic (%) [10]: 30% | Population Fragmented Nuclei (%) [10]: 13% | Population Healthy Nuclei (%) [10]: 81% | Population Hoechst High Intensity Objects (%) [10]: 3% | Population Membrane Permeable-Phenotype (%) [10]: 2% | Population Mitochondria Different-Phenotype (%) [10]: 19% | Population Mitotic Cells (%) [10]: 69% | Population Normal (%) [10]: 96% | Population Pyknosed Nuclei (%) [10]: 5% | Population Tubulin-Different-Phenotype (%) [10]: 7% | Total Cell Count [10]: 775 | Population Apoptotic (%) [11]: 22% | Population Fragmented Nuclei (%) [11]: 12% | Population Healthy Nuclei (%) [11]: 79% | Population Hoechst High Intensity Objects (%) [11]: 1% | Population Membrane Permeable-Phenotype (%) [11]: 0% | Population Mitochondria Different-Phenotype (%) [11]: 17% | Population Mitotic Cells (%) [11]: 77% | Population Normal (%) [11]: 98% | Population Pyknosed Nuclei (%) [11]: 8% | Population Tubulin-Different-Phenotype (%) [11]: 7% | Total Cell Count [11]: 815 | Population Apoptotic (%) [12]: 51% | Population Fragmented Nuclei (%) [12]: 10% | Population Healthy Nuclei (%) [12]: 80% | Population Hoechst High Intensity Objects (%) [12]: 3% | Population Mitochondria Different-Phenotype (%) [12]: 26% | Population Mitotic Cells (%) [12]: 48% | Population Normal (%) [12]: 96% | Population Tubulin-Different-Phenotype (%) [12]: 8% | Total Cell Count [12]: 544
